In brackets after ≈: the same amount, converted by molar mass. Activity calls are given as the source filed them. The calls are words filed in the database; no cut-off is given here.
How the values were obtained:
Escherichia coli = assay: Antimicrobial activity against Escherichia coli ATCC 35218 after 36 hrs under aerobic condition by microdilution method; type: functional; settings: ATCC 35218, 36 h
How it was run: (§1)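 Bacteria grown overnight at 37 °C in tryptone soya broth (~10^9 cells/mL), then diluted in sterile saline to about 1.0 × 10^5 per well. Broth serial microdilution with compounds predissolved in DMSO, at final […]; DMSO ≤1%. Incubated 36 h at 37 °C. MIC = lowest concentration with no visible growth under binocular microscope. Inocula checked on TSA. Controls: DMSO, streptomycin.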

Proteus mirabilis = assay: Antimicrobial activity against Proteus mirabilis isolates after 36 hrs under aerobic condition by microdilution method; type: functional; how it was run: as §1
Pseudomonas aeruginosa = assay: Antimicrobial activity against Pseudomonas aeruginosa ATCC 27853 after 36 hrs under aerobic condition by microdilution method; type: functional, organism-based; how it was run: as §1
Staphylococcus aureus = assay: Antimicrobial activity against Staphylococcus aureus ATCC 6538 after 36 hrs under aerobic condition by microdilution method; type: functional; settings: ATCC 6538, 36 h; how it was run: as §1
Micrococcus flavus = assay: Antimicrobial activity against Micrococcus flavus ATCC 10240 after 36 hrs under aerobic condition by microdilution method; type: functional; settings: ATCC 10240, 36 h; how it was run: as §1
Bacillus cereus = assay: Antimicrobial activity against Bacillus cereus isolate after 36 hrs under aerobic condition by microdilution method; type: functional; how it was run: as §1
Helicobacter pylori [1] = assay: Antimicrobial activity against Helicobacter pylori isolates after 3 days under microaerobic condition by microdilution method
Helicobacter pylori [2] = assay: Antimicrobial activity against Helicobacter pylori isolates after 36 hrs under […] condition by microdilution method; type: functional

Compound	MIC (Escherichia coli)	Activity (Proteus mirabilis)	Activity (Pseudomonas aeruginosa)	MIC (Staphylococcus aureus)	MIC (Micrococcus flavus)	MIC (Bacillus cereus)	MIC (Helicobacter pylori [1])	Activity (Helicobacter pylori [2])	Activity (Helicobacter pylori [1])	MIC (Proteus mirabilis)
C=C1C(=O)O[C@H]2C[C@@]3(C)[C@H](O)CCC(=C)[C@@H]3[C@@H](O)[C@H]12	50 µg/mL (≈ 189 µM)	inactive	inactive	50 µg/mL (≈ 189 µM)	50 µg/mL (≈ 189 µM)	50 µg/mL (≈ 189 µM)	50 µg/mL (≈ 189 µM)	–	–	–
C=C1C(=O)O[C@H]2C[C@@]3(C)[C@H](O)CC=C(C)[C@@H]3[C@@H](O)[C@H]12	–	inactive	inactive	50 µg/mL (≈ 189 µM)	–	25 µg/mL (≈ 94.6 µM)	12.5 µg/mL (≈ 47.3 µM)	–	–	–
COc1cc(-c2oc3cc(O)cc(O)c3c(=O)c2O)ccc1O	–	inactive	inactive	–	–	–	–	inactive	–	–
COc1ccc(-c2oc3cc(O)c(OC)c(O)c3c(=O)c2OC)cc1O	–	inactive	inactive	–	–	–	–	–	–	–
O=c1cc(-c2ccc(O)cc2)oc2cc(O)cc(O)c12	–	inactive	inactive	–	–	–	–	–	inactive	–
COc1c(-c2ccc(O)c(O)c2)oc2cc(O)cc(O)c2c1=O [3-O-METHYLQUERCETIN]	50 µg/mL (≈ 158 µM)	inactive	inactive	–	–	–	12.5 µg/mL (≈ 39.5 µM)	–	–	–
O=C1c2c(O)cc(O)cc2O[C@H](c2ccc(O)c(O)c2)[C@H]1O [(+)-TAXIFOLIN]	–	inactive	inactive	–	–	–	25 µg/mL (≈ 82.2 µM)	–	–	–
C=C1C(=O)O[C@H]2C[C@@]3(C)[C@H](C(C)=CC[C@@H]3O)[C@@H](O)[C@H]12 [ALTISSIN]	–	inactive	inactive	50 µg/mL (≈ 189 µM)	–	12.5 µg/mL (≈ 47.3 µM)	50 µg/mL (≈ 189 µM)	–	–	–
O=C(/C=C/c1ccc(O)c(O)c1)O[C@@H]1C[C@](O)(C(=O)O)C[C@@H](O)[C@H]1O [CHLOROGENIC ACID]	–	inactive	inactive	–	–	–	6.25 µg/mL (≈ 17.6 µM)	–	–	–
O=C1C[C@@H](c2ccc(O)c(O)c2)Oc2cc(O)cc(O)c21 [ERIODICTYOL]	–	inactive	inactive	–	–	–	50 µg/mL (≈ 173 µM)	–	–	–
O=c1c(O[C@@H]2O[C@H](CO)[C@@H](O)[C@H](O)[C@H]2O)c(-c2ccc(O)c(O)c2)oc2cc(O)cc(O)c12 [ISOQUERCETIN]	–	inactive	inactive	–	–	–	25 µg/mL (≈ 53.8 µM)	–	–	–
COc1ccc(-c2oc3cc(O)cc(O)c3c(=O)c2O)cc1 [KAEMPFERIDE]	–	inactive	inactive	–	50 µg/mL (≈ 167 µM)	25 µg/mL (≈ 83.3 µM)	6.25 µg/mL (≈ 20.8 µM)	–	–	–
O=c1c(O)c(-c2ccc(O)c(O)c2)oc2cc(O)cc(O)c12 [QUERCETIN]	–	inactive	inactive	–	–	50 µg/mL (≈ 165 µM)	50 µg/mL (≈ 165 µM)	–	–	–
COc1cc(O)c2c(=O)c(O)c(-c3ccc(O)c(O)c3)oc2c1 [RHAMNETIN]	–	inactive	inactive	–	–	–	50 µg/mL (≈ 158 µM)	–	–	–
CN[C@@H]1[C@H](O[C@H]2[C@H](O[C@H]3[C@H](O)[C@@H](O)[C@H](N=C(N)N)[C@@H](O)[C@@H]3N=C(N)N)O[C@@H](C)[C@]2(O)C=O)O[C@@H](CO)[C@H](O)[C@H]1O [STREPTOMYCIN]	200 µg/mL (≈ 344 µM)	–	–	100 µg/mL (≈ 172 µM)	100 µg/mL (≈ 172 µM)	100 µg/mL (≈ 172 µM)	–	–	–	400 µg/mL (≈ 688 µM)
C=C1C(=O)O[C@H]2/C=C(\C)[C@@H](O)CC/C(C)=C/[C@@H](O)[C@H]12 [TATRIDIN A]	–	inactive	inactive	50 µg/mL (≈ 189 µM)	–	50 µg/mL (≈ 189 µM)	12.5 µg/mL (≈ 47.3 µM)	–	–	–
C=C1C(=O)O[C@H]2CC(=C)[C@@H](O)CC/C(C)=C/[C@@H](O)[C@H]12 [TATRIDIN B]	50 µg/mL (≈ 189 µM)	inactive	inactive	50 µg/mL (≈ 189 µM)	50 µg/mL (≈ 189 µM)	50 µg/mL (≈ 189 µM)	50 µg/mL (≈ 189 µM)	–	–	–

From ChEMBL document CHEMBL1146521, “Sesquiterpene lactones from Anthemis altissima and their anti-Helicobacter pylori activity” (2003)
